{
  "source": "ChEMBL document CHEMBL5055621",
  "about": "“Synthesis and Characterization of the Novel Rodent-Active and CNS-Penetrant P2X7 Receptor Antagonist Lu AF27139” (J Med Chem, 2021)",
  "key": {"[1]": {"test": "Cmax in rat at 2 mg/kg, po", "format": "ADME, organism-based", "design": "dose 2 mg/kg, route po", "settings": "in vivo; call rule not given here", "how_it_was_run": "(§1)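 Rats received 1 mg/kg iv or 2 mg/kg po. The plasma concentration–time profile was analysed by a noncompartmental model to give half-life, Cmax, Tmax and absolute oral bioavailability.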"}, "P2X purinoceptor 7 [2]": {"molecular_target": "T1, P2X purinoceptor 7 (Rattus norvegicus, UniProt Q64663)", "T1 sequence (Q64663 whole entry)": "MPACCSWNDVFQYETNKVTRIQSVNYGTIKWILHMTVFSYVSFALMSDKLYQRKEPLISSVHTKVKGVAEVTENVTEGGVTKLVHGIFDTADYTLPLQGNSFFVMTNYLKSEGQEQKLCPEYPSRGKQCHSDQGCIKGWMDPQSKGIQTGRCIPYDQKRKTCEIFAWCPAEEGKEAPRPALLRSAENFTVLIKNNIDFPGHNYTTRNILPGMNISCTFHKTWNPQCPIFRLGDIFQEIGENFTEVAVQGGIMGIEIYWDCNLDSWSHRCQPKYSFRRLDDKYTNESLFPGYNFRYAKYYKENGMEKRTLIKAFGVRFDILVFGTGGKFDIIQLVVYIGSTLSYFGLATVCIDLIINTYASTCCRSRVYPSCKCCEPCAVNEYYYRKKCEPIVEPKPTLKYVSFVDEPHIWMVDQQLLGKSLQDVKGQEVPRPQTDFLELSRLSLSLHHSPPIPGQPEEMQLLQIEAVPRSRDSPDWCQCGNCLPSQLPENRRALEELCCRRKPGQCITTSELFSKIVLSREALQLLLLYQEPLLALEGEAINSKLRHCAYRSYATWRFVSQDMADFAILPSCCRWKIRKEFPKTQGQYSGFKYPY", "test": "Antagonist activity at rat P2X7 receptor expressed in HEK293 cells assessed as inhibition of BzATP-induced calcium-flux measured after 60 mins by FLIPR analysis", "format": "cell-based", "how_it_was_run": "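Stable rat or mouse P2X7 HEK293 cells in HBSS/20 mM HEPES/2.5 mM probenecid/0.05% BSA, pH 7.4, were loaded with Fluo-4 NW (37 °C 30 min, RT 30 min). After 30 min at RT, calcium fluorescence was read by FLIPR; n ≥ 3.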"}, "[3]": {"test": "Cmax in female mouse at 100 mg/kg, po administered as single dose", "settings": "in vivo"}, "[4]": {"test": "Inhibition of BzATP-induced IL-1beta in mouse primary microglia cells primed with LPS measured after repeated BzATP treatment by microplate reader", "format": "functional, tissue-based", "how_it_was_run": "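Cortical microglia from rat (P3 pups) or mouse were plated 1 day before assay and primed with 3 EU/mL LPS for 3.5 h. Compound was added for 30 min, then BzATP (1 mM) for 30 min at 37 °C. IL-1β was measured by MesoScale assay, normalised to BCA protein, and given as mean ± SD.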"}, "Mus musculus": {"tested_on": "Mus musculus", "test": "Toxicity in C57BL/6NCrl mouse assessed as histological changes up to 100 mg/kg, po bid by 14 days exploratory toxicology study", "format": "organism-based", "settings": "in vivo, 336 h, time 14 day", "how_it_was_run": "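Exploratory 14-day repeat oral toxicity study in mice with dosing twice daily (bid) up to 100 mg/kg. Endpoints were macroscopic pathology, histology and hematology.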"}, "[5]": {"test": "Absolute oral bioavailability in rat at 2 mg/kg", "format": "ADME, organism-based", "settings": "in vivo", "how_it_was_run": "as §1"}, "[6]": {"test": "Tmax in female mouse at 100 mg/kg, po after 14 days", "settings": "in vivo"}, "Cytochrome P450 2B6": {"molecular_target": "T2, Cytochrome P450 2B6 (Homo sapiens, UniProt P20813)", "T2 sequence (P20813 whole entry)": "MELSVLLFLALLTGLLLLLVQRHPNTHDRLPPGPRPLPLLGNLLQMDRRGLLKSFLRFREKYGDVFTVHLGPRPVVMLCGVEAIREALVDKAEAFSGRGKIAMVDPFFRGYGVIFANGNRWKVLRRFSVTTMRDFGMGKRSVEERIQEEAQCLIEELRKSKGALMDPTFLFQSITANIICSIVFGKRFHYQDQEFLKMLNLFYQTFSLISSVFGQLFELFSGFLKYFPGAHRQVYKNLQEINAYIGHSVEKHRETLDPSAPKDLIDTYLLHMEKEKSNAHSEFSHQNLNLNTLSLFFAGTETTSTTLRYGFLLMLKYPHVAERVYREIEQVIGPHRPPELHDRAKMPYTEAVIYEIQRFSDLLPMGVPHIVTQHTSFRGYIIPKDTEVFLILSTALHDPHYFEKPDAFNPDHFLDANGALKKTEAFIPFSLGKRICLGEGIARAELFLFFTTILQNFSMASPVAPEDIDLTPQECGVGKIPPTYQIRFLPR", "test": "Inhibition of CYP2B6 (unknown origin) upto 25 uM", "format": "ADME"}, "[7]": {"test": "Inhibition of BzATP-induced current in rat primary microglia cells measured after repeated BzATP treatment at -60 mV at 100 nM by whole cell patch clamp assay relative to control", "format": "functional", "how_it_was_run": "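Rat primary microglia were whole-cell patch-clamped at −60 mV (external pH 7.4 with 1.8 mM CaCl2; CsCl/EGTA internal pH 7.2). Currents came from 10 s applications of 300 μM BzATP, applied repeatedly. Compound was applied by gravity via capillary for 60 s, and inhibition was taken relative to the control response.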"}, "[8]": {"test": "Cmax in male rat at 3 mg/kg, po after 7 days", "format": "ADME, organism-based", "design": "dose 3 mg/kg, time 7 day, route po", "settings": "in vivo"}, "P2X purinoceptor 7 [9]": {"molecular_target": "T3, P2X purinoceptor 7 (Mus musculus, UniProt Q9Z1M0)", "T3 sequence (Q9Z1M0 whole entry)": "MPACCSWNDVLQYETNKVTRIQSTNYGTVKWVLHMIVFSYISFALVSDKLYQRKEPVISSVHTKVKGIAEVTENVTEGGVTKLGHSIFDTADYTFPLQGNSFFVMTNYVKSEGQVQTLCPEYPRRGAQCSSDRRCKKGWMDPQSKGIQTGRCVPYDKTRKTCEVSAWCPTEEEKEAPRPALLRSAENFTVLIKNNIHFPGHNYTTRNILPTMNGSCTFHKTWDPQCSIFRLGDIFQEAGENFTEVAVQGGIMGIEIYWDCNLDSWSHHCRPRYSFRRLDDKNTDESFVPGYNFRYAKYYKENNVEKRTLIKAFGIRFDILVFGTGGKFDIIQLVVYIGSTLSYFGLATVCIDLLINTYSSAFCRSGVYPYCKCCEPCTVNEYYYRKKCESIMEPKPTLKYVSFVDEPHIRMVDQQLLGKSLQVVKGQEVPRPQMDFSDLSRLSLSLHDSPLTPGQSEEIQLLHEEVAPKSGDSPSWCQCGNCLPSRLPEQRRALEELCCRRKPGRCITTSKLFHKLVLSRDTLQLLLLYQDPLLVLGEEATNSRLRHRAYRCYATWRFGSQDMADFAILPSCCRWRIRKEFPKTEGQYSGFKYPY", "test": "Displacement of [3H]-A-804598 from mouse P2X7 receptor expressed in HEK293 cell membrane by in vitro binding assay", "format": "cell membranes"}, "[10]": {"test": "Free plasma concentration in rat at 10 mg/kg, po after 1 hr by ex vivo equilibrium dialysis", "format": "ADME, organism-based", "how_it_was_run": "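Male Sprague–Dawley rats were dosed orally at 1–100 mg/kg, and total plasma concentration was measured at 1 and 2 h. This was multiplied by fraction unbound from ex vivo equilibrium dialysis; mean ± SEM, n = 3 animals.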"}, "Cytochrome P450 3A4": {"molecular_target": "Cytochrome P450 3A4 (Homo sapiens, UniProt P08684)", "sequence (P08684 whole entry)": "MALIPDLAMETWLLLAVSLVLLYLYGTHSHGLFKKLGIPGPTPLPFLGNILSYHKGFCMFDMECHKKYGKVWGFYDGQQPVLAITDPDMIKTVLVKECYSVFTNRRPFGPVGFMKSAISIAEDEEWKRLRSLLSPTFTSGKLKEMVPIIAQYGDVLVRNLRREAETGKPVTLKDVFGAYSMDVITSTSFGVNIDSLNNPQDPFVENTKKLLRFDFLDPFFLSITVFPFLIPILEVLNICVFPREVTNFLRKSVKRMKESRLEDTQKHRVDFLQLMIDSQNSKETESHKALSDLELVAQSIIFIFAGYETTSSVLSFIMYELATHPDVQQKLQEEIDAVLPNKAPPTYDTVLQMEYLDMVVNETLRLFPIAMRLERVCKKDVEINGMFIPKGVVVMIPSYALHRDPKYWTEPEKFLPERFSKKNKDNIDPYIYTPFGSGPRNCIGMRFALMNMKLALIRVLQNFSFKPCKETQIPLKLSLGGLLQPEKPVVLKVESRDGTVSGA", "test": "Time dependent inhibition of CYP3A4 (unknown origin) upto 25 uM", "format": "ADME"}},
  "data": [
    {"smiles": "O=C(NC[C@H](c1ccc(Cl)cc1)N1CCOCC1)c1sc(-c2ncccn2)nc1C(F)(F)F", "values": [
      {"measurement": "Cmax", "setting": "[1]", "result": 2.7, "unit": "µM"},
      {"measurement": "IC50", "setting": "P2X purinoceptor 7 [2]", "result": 2.4, "unit": "nM"},
      {"measurement": "Cmax", "setting": "[3]", "result": 140, "unit": "µM"},
      {"measurement": "IC50", "setting": "[4]", "result": 26, "unit": "nM"},
      {"measurement": "Activity", "setting": "Mus musculus", "result": "Non-Toxic"},
      {"measurement": "bioavailability", "setting": "[5]", "result": "≥ 100", "unit": "%"},
      {"measurement": "Tmax", "setting": "[6]", "result": 1, "unit": "h"},
      {"measurement": "inhibition (INH)", "setting": "Cytochrome P450 2B6", "result": "Not Active"},
      {"measurement": "inhibition at 0.1 µM", "setting": "[7]", "result": 80, "unit": "%"},
      {"measurement": "Cmax", "setting": "[8]", "result": 4.64, "unit": "µM"},
      {"measurement": "Ki", "setting": "P2X purinoceptor 7 [9]", "result": 180, "unit": "nM"},
      {"measurement": "Cp(f)", "setting": "[10]", "result": 0.381, "unit": "µM"},
      {"measurement": "TDI", "setting": "Cytochrome P450 3A4", "result": "Not Active"}
    ]}
  ]
}
